Results from ChEMBL document CHEMBL5120858, “Structure-activity relationship and antitumor activity of 1,4-pyrazine-containing inhibitors of histone acetyltransferases P300/CBP” (Eur J Med Chem, 2022).
Activity calls are given as the source filed them. The calls are words filed in the database; no cut-off is given here.

Tests used:
[1] = molecular target: T1, Histone acetyltransferase p300 (Homo sapiens, UniProt Q09472); assay: Inhibition of human p300 HAT domain (1195 to 1673 residues) using histone H3 peptide and acetyl-coA as substrates preincubated for 10 mins followed by substrate addition and measured after 30 mins by beckman scintillation counting analysis
Procedure, shortened: (§1)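 Radiometric HAT assay. Enzyme at 10 nM was preincubated with graded compound for 10 min at 25 °C in 50 mM phosphate pH 7.0 with 0.01% Brij-35. Reaction started with H3 (1-21) peptide (20 μM) plus Ac-CoA (1 μM ³H-Ac-CoA + 19 μM unlabelled) and run 30 min at 25 °C. Stopped with formic acid, spotted on P81 paper, washed with NaHCO₃ and scintillation counted. IC₅₀ from sigmoidal fit, mean of ≥3 experiments.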

[2] = molecular target: T1, Histone acetyltransferase p300; assay: Inhibition of human p300 HAT domain (1195 to 1673 residues) at 10 uM using histone H3 peptide and acetyl-coA as substrates preincubated for 10 mins followed by substrate addition and measured after 30 mins by beckman scintillation counting analysis relative to control; conditions: time 40.0 min
Procedure, shortened: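 Single-concentration screen at 10 μM in the radiometric p300 HAT domain assay: enzyme 10 nM, pH 7.0 phosphate/Brij-35, 10 min preincubation, then H3(1-21) peptide 20 μM plus ³H/unlabelled Ac-CoA (20 μM total), 30 min at 25 °C. Filter-bound ³H-acetylated peptide was counted, and the value is given as % inhibition.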

MCF7 = assay: Antiproliferative activity against human MCF7 cells assessed as reduction in cell growth incubated for 5 days by XTT assay; format: functional, cell-based; conditions: MCF7, 120 h
Procedure, shortened: (§2)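 Solid tumour cells were seeded at 10⁵ per well in DMEM with 10% FBS and penicillin/streptomycin and allowed to attach overnight. They were then exposed to increasing compound concentrations for 5 days. Viability was read by XTT, and EC50 came from dose-response curves.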

MDA-MB-231 [3] = assay: Antiproliferative activity against human MDA-MB-231 cells assessed as reduction in cell growth incubated for 5 days by XTT assay; format: functional, cell-based; conditions: MDA-MB-231, 120 h
LNCaP [4] = assay: Antiproliferative activity against human LNCaP cells assessed as reduction in cell growth incubated for 5 days by XTT assay; format: functional, cell-based; conditions: 120 h; procedure, shortened: as §2
PC-3 [5] = assay: Antiproliferative activity against human PC-3 cells assessed as reduction in cell growth incubated for 5 days by XTT assay; format: functional, cell-based; conditions: PC-3, 120 h
PANC-1 = assay: Antiproliferative activity against human PANC-1 cells assessed as reduction in cell growth incubated for 5 days by XTT assay; format: functional, cell-based; conditions: PANC-1, 120 h; procedure, shortened: as §2
[6] = Antiproliferative activity against human MDA-Panc-28 cells assessed as reduction in cell growth incubated for 5 days by XTT assay; format: functional, cell-based; conditions: MDA-Panc-28, 120 h; procedure, shortened: as §2
MOLM-13 [7] = assay: Antiproliferative activity against human MOLM-13 cells assessed as reduction in cell growth incubated for 5 days by XTT assay; format: functional, cell-based; conditions: MOLM-13, 120 h
Procedure, shortened: (§3)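 Blood cancer cells were plated at 10⁶ per well in RPMI-1640 with 20% FBS and penicillin/streptomycin and grown with increasing compound concentrations at 37 °C, 5% CO₂. Viability was measured by XTT, and EC50 was calculated from dose-response curves.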

MV4-11 = assay: Antiproliferative activity against human MV4-11 cells assessed as reduction in cell growth incubated for 5 days by XTT assay; format: functional, cell-based; conditions: MV4-11, 120 h; procedure, shortened: as §3
RPMI-8226 [8] = assay: Antiproliferative activity against human RPMI-8226 cells assessed as reduction in cell growth incubated for 5 days by XTT assay; format: functional, cell-based; conditions: RPMI-8226, 120 h; procedure, shortened: as §3
MDA-MB-231 [9] = assay: Antiproliferative activity against human MDA-MB-231 cells assessed as reduction in cell growth incubated for 3 to 5 days by CellTiter-Glo luminescent cell viability assay; format: functional, cell-based
PC-3 [10] = assay: Antiproliferative activity against human PC-3 cells assessed as reduction in cell growth incubated for 3 to 5 days by CellTiter-Glo luminescent cell viability assay; format: functional, cell-based
LNCaP [11] = assay: Antiproliferative activity against human LNCaP cells assessed as reduction in cell growth incubated for 3 to 5 days by CellTiter-Glo luminescent cell viability assay; format: functional, cell-based
MOLM-13 [12] = assay: Antiproliferative activity against human MOLM-13 cells assessed as reduction in cell growth incubated for 3 to 5 days by CellTiter-Glo luminescent cell viability assay; format: functional, cell-based
RPMI-8226 [13] = assay: Antiproliferative activity against human RPMI-8226 cells assessed as reduction in cell growth incubated for 3 to 5 days by CellTiter-Glo luminescent cell viability assay; format: functional, cell-based
Kasumi 1 [14] = assay: Inhibition of histone H3 acetylation at lysine 9 residue in human Kasumi 1 cells incubated for 12 hrs by Western blot analysis; format: functional, cell-based; conditions: dose 5-10 µM, DDE = dose-dependent effect
Procedure, shortened: (§4)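 Kasumi-1 cells (10⁶ per well) exposed to a range of compound concentrations for 12 h. Total histones extracted and 2 μg protein resolved by SDS-PAGE, then transferred to PVDF. Blots probed with antibodies to H3K9Ac, H3K18Ac, H3K27Ac and total H3, with anti-rabbit IgG secondary.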

Kasumi 1 [15] = assay: Inhibition of histone H3 acetylation at lysine 27 residue in human Kasumi 1 cells incubated for 12 hrs by Western blot analysis; format: functional, cell-based; conditions: dose 5-10 µM, DDE = dose-dependent effect; procedure, shortened: as §4
[16] = molecular target: T1, Histone acetyltransferase p300; assay: Inhibition of biotinylated histone H4 peptide binding to His-tagged human p300 HAT domain (1195 to 1673 residues) assessed as reduction in alpha signal incubated for 1 hr by amplified luminescent proximity homogeneous assay
Procedure, shortened: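 AlphaScreen binding assay in PBS with 0.5% BSA: His6-tagged p300 HAT (125 nM) on nickel chelate acceptor beads and biotinylated H4 peptide (30 nM) on streptavidin donor beads, with a dilution series of compound. After 1 h, signal was read with excitation at 680 nm and emission at 570 nm, and IC50 came from a sigmoidal dose-response fit.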

CREB-binding protein = CREB-binding protein (Homo sapiens, UniProt Q92793); assay: Inhibition of human CBP-HAT domain using histone H3 peptide and acetyl-coA as substrates preincubated for 10 mins followed by substrate addition and measured after 30 mins by beckman scintillation counting analysis; procedure, shortened: as §1
[17] = molecular target: Histone acetyltransferase KAT2B (Homo sapiens, UniProt Q92831); assay: Inhibition of human PCAF using histone H3 peptide and acetyl-coA as substrates preincubated for 10 mins followed by substrate addition and measured after 30 mins by beckman scintillation counting analysis; procedure, shortened: as §1
[18] = molecular target: Histone acetyltransferase KAT6A (Homo sapiens, UniProt Q92794); assay: Inhibition of human Myst3 using histone H3 peptide and acetyl-coA as substrates preincubated for 10 mins followed by substrate addition and measured after 30 mins by beckman scintillation counting analysis; procedure, shortened: as §1
Kasumi 1 [19] = assay: Inhibition of histone H3 acetylation at lysine 9 residue in human Kasumi 1 cells at 5 to 10 uM incubated for 12 hrs by Western blot analysis; format: functional, cell-based; conditions: dose 5-10 µM
Procedure, shortened: (§5)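 Kasumi-1 leukemia cells (10⁶ per well) were treated 12 h with a range of compound concentrations. Total histones were extracted, and 2 μg was resolved by SDS-PAGE and transferred to PVDF. Blots were probed for H3K9ac, H3K18ac, H3K27ac and total H3, with anti-rabbit IgG secondary.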

Kasumi 1 [20] = assay: Inhibition of histone H3 acetylation at lysine 27 residue in human Kasumi 1 cells at 5 to 10 uM incubated for 12 hrs by Western blot analysis; format: functional, cell-based; conditions: dose 5-10 µM; procedure, shortened: as §5
Kasumi 1 [21] = assay: Inhibition of histone H3 acetylation at lysine 18 residue in human Kasumi 1 cells incubated for 12 hrs by Western blot analysis; format: functional, cell-based; conditions: dose 5-10 µM, DDE = dose-dependent effect; procedure, shortened: as §5

T1 sequence (Q09472 whole entry, the tested form may be a part): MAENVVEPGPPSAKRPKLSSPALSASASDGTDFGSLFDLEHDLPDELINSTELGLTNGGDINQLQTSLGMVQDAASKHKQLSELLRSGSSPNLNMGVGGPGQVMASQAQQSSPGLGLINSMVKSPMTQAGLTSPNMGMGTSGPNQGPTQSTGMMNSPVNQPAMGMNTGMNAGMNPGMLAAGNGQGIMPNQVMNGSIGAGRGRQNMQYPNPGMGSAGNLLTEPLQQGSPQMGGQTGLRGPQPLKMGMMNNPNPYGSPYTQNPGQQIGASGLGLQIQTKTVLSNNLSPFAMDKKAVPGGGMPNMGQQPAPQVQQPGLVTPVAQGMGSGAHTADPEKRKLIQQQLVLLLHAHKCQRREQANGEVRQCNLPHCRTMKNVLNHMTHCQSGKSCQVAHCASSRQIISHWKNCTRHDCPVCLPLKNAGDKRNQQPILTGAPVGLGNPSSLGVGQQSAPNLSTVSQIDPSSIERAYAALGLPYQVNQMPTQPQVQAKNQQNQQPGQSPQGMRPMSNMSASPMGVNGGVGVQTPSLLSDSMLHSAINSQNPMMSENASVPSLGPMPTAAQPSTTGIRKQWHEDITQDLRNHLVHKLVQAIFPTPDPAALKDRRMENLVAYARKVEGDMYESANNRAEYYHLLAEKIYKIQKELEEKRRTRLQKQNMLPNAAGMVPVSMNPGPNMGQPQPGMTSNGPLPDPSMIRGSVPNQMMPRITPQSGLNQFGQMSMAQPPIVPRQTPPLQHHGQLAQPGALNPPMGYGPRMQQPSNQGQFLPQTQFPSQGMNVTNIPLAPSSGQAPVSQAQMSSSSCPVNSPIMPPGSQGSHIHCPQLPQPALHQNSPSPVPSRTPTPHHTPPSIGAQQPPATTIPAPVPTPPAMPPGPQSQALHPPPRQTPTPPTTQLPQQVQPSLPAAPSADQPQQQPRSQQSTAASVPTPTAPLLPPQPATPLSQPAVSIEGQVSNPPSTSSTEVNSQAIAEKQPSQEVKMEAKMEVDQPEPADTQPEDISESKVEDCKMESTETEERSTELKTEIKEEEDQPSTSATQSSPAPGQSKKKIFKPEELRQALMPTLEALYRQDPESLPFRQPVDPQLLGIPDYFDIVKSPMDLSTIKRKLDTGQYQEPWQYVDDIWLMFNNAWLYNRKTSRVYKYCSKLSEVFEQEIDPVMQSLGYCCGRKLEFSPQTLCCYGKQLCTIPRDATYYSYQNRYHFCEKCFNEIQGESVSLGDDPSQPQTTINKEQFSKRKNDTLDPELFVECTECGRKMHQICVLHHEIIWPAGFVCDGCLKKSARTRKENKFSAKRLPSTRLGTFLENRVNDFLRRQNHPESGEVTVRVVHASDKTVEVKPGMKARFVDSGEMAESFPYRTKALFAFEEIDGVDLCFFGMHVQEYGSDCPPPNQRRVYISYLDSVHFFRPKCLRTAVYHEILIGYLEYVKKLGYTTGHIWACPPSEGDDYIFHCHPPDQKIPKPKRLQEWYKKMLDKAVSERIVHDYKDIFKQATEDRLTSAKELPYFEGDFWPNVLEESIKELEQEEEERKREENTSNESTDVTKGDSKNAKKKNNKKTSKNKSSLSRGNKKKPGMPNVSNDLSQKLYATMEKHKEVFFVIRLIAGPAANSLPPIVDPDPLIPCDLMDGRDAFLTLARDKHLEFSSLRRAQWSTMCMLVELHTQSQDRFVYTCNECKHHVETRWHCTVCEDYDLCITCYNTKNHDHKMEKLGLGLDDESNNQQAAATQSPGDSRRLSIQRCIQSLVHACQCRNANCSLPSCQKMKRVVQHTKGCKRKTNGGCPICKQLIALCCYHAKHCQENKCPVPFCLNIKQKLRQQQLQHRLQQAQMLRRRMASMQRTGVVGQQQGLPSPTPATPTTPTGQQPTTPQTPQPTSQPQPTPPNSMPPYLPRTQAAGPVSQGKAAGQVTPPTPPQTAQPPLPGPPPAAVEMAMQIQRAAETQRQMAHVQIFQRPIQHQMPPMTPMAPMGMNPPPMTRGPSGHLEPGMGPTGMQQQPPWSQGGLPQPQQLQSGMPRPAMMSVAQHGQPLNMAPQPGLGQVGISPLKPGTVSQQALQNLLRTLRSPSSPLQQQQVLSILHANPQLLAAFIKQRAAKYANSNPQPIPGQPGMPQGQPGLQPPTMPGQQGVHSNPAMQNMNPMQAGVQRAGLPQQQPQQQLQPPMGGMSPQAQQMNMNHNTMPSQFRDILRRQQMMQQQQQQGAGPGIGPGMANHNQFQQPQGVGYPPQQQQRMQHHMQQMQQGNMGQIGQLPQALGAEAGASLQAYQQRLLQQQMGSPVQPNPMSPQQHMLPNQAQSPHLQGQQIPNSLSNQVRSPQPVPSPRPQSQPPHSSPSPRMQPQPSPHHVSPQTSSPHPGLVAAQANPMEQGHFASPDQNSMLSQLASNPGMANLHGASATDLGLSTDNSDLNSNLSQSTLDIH
Chain of Histone acetyltransferase KAT2B (Q92831 whole entry): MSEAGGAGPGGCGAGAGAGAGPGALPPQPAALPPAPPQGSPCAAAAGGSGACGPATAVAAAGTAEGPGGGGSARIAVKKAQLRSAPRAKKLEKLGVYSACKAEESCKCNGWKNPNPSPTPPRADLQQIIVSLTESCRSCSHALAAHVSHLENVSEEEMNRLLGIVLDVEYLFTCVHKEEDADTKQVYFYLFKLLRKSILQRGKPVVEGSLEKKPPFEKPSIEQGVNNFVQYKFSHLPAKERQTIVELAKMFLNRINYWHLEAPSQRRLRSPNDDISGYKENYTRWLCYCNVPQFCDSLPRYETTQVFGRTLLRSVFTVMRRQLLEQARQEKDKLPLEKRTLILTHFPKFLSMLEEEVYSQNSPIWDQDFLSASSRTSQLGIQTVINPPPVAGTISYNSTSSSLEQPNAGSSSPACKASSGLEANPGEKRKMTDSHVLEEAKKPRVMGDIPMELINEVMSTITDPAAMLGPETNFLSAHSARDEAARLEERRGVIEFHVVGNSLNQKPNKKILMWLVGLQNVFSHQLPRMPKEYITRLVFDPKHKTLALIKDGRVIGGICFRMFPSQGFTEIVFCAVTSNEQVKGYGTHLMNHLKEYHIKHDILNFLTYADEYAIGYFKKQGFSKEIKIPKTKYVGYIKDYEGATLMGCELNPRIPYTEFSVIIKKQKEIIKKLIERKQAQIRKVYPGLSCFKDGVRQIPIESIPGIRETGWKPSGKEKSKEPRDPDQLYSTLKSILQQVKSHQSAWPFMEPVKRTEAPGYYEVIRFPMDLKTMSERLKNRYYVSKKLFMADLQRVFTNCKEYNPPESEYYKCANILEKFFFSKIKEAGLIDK

Structure (SMILES) | IC50 [1] | inhibition [2] | further results
c1ccc(-c2ccc(-c3ncc(OCC4CCNCC4)nc3-c3ccc(-c4ccccn4)cc3)cc2)nc1 | > 10 µM | 37% | 
NCCCOc1cnc(-c2ccc(Br)cc2)c(-c2ccc(Br)cc2)n1 | > 10 µM |  | EC50 (MCF7): > 20 µM; EC50 (MDA-MB-231 [3]): > 20 µM; EC50 (LNCaP [4]): > 20 µM; EC50 (PC-3 [5]): > 20 µM; EC50 (PANC-1): > 20 µM; EC50 [6]: > 20 µM; EC50 (MOLM-13 [7]): > 20 µM; EC50 (MV4-11): > 20 µM; EC50 (RPMI-8226 [8]): > 20 µM
CCc1ccc(-c2ncc(OCC3CCNCC3)nc2-c2ccc(CC)cc2)cc1 | 10 µM | 55% | 
Cc1ccc(-c2ncc(OCC3CCNCC3)cc2-c2ccc(CO)cc2)cc1 | 62.6 µM |  | 
c1ccc(-c2cc(OCC3CCNCC3)cnc2-c2ccccc2)cc1 | 46.3 µM |  | 
Brc1ccc(-c2ncc(OCC3CCNC3)nc2-c2ccc(Br)cc2)cc1 (stereo unspecified) | > 10 µM |  | 
CNC(=O)Nc1ccc2c(c1)CC[C@@]21OC(=O)N(CC(=O)N(Cc2ccc(F)cc2)[C@@H](C)C(F)(F)F)C1=O (single isomer, unassigned) [A-485] |  |  | EC50 (MDA-MB-231 [9]): > 10 µM; EC50 (PC-3 [10]): 2.1 µM; EC50 (LNCaP [11]): 0.26 µM; EC50 (MOLM-13 [12]): 0.35 µM; EC50 (RPMI-8226 [13]): 0.16 µM
Ic1ccc(-c2ncc(OCC3CCNCC3)nc2-c2ccc(I)cc2)cc1 | 7.8 µM |  | 
FC(F)(F)c1ccc(-c2ncc(OCC3CCNCC3)nc2-c2ccc(C(F)(F)F)cc2)cc1 | > 10 µM | 34% | 
N#Cc1ccc(-c2ncc(OCC3CCNCC3)nc2-c2ccc(Br)cc2)cc1 | > 10 µM | 0% | 
c1cc(-c2ccc(-c3ncc(OCC4CCNCC4)nc3-c3ccc(-c4ccncc4)cc3)cc2)ccn1 | > 10 µM | 39% | 
COc1ccc(-c2ncc(OCC3CCNCC3)nc2-c2ccc(OC)cc2)cc1 | > 10 µM | 38% | 
Clc1ccc(-c2ncc(OCC3CCNCC3)nc2-c2ccc(Cl)cc2)cc1 | > 10 µM |  | 
CC(=O)NCCOc1cnc(-c2ccc(Br)cc2)c(-c2ccc(Br)cc2)n1 | > 10 µM | 0% | 
CNCCCCOc1cnc(-c2ccc(Br)cc2)c(-c2ccc(Br)cc2)n1 | > 10 µM |  | 
Nc1ccc(-c2ccc(-c3ncc(OCC4CCNCC4)nc3-c3ccc(-c4ccc(N)cc4)cc3)cc2)cc1 | 2.3 µM |  | 

Structure (SMILES) | IC50 [1] | inhibition [2] | further results
O=C(O)c1cnc(-c2ccc(Br)cc2)c(-c2ccc(Br)cc2)n1 | > 10 µM | 30% | 
Brc1cccc(-c2ncc(OCC3CCNCC3)nc2-c2cccc(Br)c2)c1 | 9.9 µM |  | 
CN(C)CCCOc1cnc(-c2ccc(Br)cc2)c(-c2ccc(Br)cc2)n1 | > 10 µM | 4.8% | 
OCc1ccc(-c2ncc(OCC3CCNCC3)nc2-c2ccc(CO)cc2)cc1 | 10 µM | 48.2% | 
NCc1ccc(-c2ncc(OCC3CCNCC3)nc2-c2ccc(CN)cc2)cc1 | 2.8 µM |  | inhibition (Kasumi 1 [14]): Dde; inhibition (Kasumi 1 [15]): Dde
Fc1cc(-c2ncc(OCC3CCNCC3)nc2-c2ccc(Br)c(F)c2)ccc1Br | 11.8 µM |  | 
NCCOc1cnc(-c2ccc(Br)cc2)c(-c2ccc(Br)cc2)n1 | > 10 µM | 5.4% | 
N#Cc1ccc(-c2ncc(OCC3CCNCC3)nc2-c2ccc(C#N)cc2)cc1 | > 10 µM | 0% | 
CNCCOc1cnc(-c2ccc(Br)cc2)c(-c2ccc(Br)cc2)n1 | > 10 µM | 19.6% | 
Brc1ccc(-c2ncc(OCC3CCNCC3)nc2-c2ccc(Br)c(Br)c2)cc1Br |  | 50% | 
N#Cc1ccc(-c2nc(OCC3CCNCC3)cnc2-c2ccc(Br)cc2)cc1 | > 10 µM | 21% | 
Brc1ccc(-c2ncc(OCC3CCNCC3)nc2-c2ccc(Br)cc2)cc1 | 5.7 µM | 72.5% | IC50 [16]: 27 µM
NCCCCOc1cnc(-c2ccc(Br)cc2)c(-c2ccc(Br)cc2)n1 | > 10 µM |  | 
CC(C)(C)c1ccc(-c2ncc(OCC3CCNCC3)nc2-c2ccc(C(C)(C)C)cc2)cc1 | 17.6 µM |  | 
CN(C)Cc1ccc(-c2ncc(OCC3CCNCC3)nc2-c2ccc(CN(C)C)cc2)cc1 | > 10 µM |  | 
c1cc(-c2ccc(-c3ncc(OCC4CCNCC4)nc3-c3ccc(-c4ccoc4)cc3)cc2)co1 | 1.4 µM |  | IC50 [16]: 7.2 µM; IC50 (CREB-binding protein): 2.2 µM; IC50 [17]: > 100 µM; IC50 [18]: > 100 µM; inhibition (Kasumi 1 [19]): Active; inhibition (Kasumi 1 [20]): Active; inhibition (Kasumi 1 [21]): Dde; EC50 (MCF7): 5.3 µM; EC50 (PANC-1): 1.2 µM; EC50 [6]: 4.3 µM; EC50 (MOLM-13 [7]): 3.6 µM; EC50 (MV4-11): 8.7 µM; EC50 (RPMI-8226 [8]): 6.4 µM
